This passage reports MIC and ED50 results from ChEMBL document CHEMBL1134236, “Anti-MRSA cephems. Part 1: C-3 substituted thiopyridinium derivatives” (Bioorg Med Chem Lett, 2001).

In brackets after ≈: the same amount, converted by molar mass.

In assay [1] the test system is Staphylococcus aureus. Put plainly: Minimum inhibitory concentration against methicillin-resistant Staphylococcus aureus (MRSA) A27223. Type of assay: functional. The essentials:
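Broth microdilution per NCCLS in Mueller-Hinton broth with 2% NaCl. Inoculum about 5×10⁵ CFU/mL, incubated at 35 °C for 24 h. MIC is the lowest drug concentration that inhibits all visible growth.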

Assay [2] relates to Staphylococcus aureus. Put plainly: Dose required for protective activity against methicillin-resistant Staphylococcus aureus (MRSA) A27223 in mouse following i.m. administration. Particulars: im, read-out: PD50.
Assay [3] relates to Staphylococcus aureus. Put plainly: Minimum inhibitory concentration against methicillin-resistant Staphylococcus aureus (MRSA) A27223 in the presence of 50% calf serum. Type of assay: functional. The method in brief: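 NCCLS broth MIC in Mueller-Hinton broth with 2% NaCl plus 50% calf serum. Inoculum about 5×10⁵ CFU/mL, incubated at 35 °C for 24 h. Read as the lowest concentration with no visible growth.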

As for `Cc1cc(SCC2=C(C(=O)[O-])N3C(=O)[C@@H](NC(=O)CSc4cc(Cl)ccc4Cl)[C@H]3SC2)cc(CCc2ccc(Cl)s2)[n+]1CC[C@@H](O)C(=O)O`, the figures for the MIC with Staphylococcus aureus [1] and in the assay on Staphylococcus aureus [3] were 8 µg/mL (≈ 9.96 µM) and 8 µg/mL, respectively. In addition, the ED50 in the assay with Staphylococcus aureus [2] was above 23 mg/kg.
`Cc1cc(SCC2=C(C(=O)O)N3C(=O)[C@@H](NC(=O)CSc4cc(Cl)ccc4Cl)[C@H]3SC2)cc(CCC(=O)O)[n+]1CCN.O=C(O)C(F)(F)F.O=C([O-])C(F)(F)F`: the MIC in the assay on Staphylococcus aureus [1] and in the assay with Staphylococcus aureus [3] was 2 µg/mL each time. In the assay on Staphylococcus aureus [2], the ED50 worked out at 3.9 mg/kg.
Take `Cc1cc(SCC2=C(C(=O)[O-])N3C(=O)[C@@H](NC(=O)CSc4cc(Cl)ccc4Cl)[C@H]3SC2)cc(CCc2ccccc2)[n+]1CCS(=O)(=O)O`: the values for the minimum inhibitory concentration (MIC) against Staphylococcus aureus [1] and in the assay with Staphylococcus aureus [3] were 2 µg/mL (≈ 2.6 µM) and 4 µg/mL, respectively. In addition, the ED50 with Staphylococcus aureus [2] is above 25 mg/kg.
In the case of `CCCC[n+]1c(C)cc(SCC2=C(C(=O)[O-])N3C(=O)[C@@H](NC(=O)CSc4cc(Cl)ccc4Cl)[C@H]3SC2)cc1CCC(=O)O`, the results for the MIC in the assay on Staphylococcus aureus [1] and with Staphylococcus aureus [3] were 4 µg/mL (≈ 5.84 µM) and 8 µg/mL, respectively. In addition, the ED50 in the assay with Staphylococcus aureus [2] is above 23 mg/kg.
In the case of `Cc1cc(SCC2=C(C(=O)[O-])N3C(=O)[C@@H](NC(=O)CSc4cc(Cl)ccc4Cl)[C@H]3SC2)cc(CCC(=O)O)[n+]1CCO`, the MIC (commonly the lowest concentration found to suppress growth) with Staphylococcus aureus [1] amounted to 2 µg/mL (≈ 2.97 µM); in the assay with Staphylococcus aureus [3], 4 µg/mL. For the same compound, the ED50 in the assay on Staphylococcus aureus [2] was 8.4 mg/kg.
The like results for `C[n+]1ccc(SCC2=C(C(=O)[O-])N3C(=O)[C@@H](NC(=O)CSc4cc(Cl)ccc4Cl)[C@H]3SC2)cc1CCCC(=O)O` were, in that order, 4 µg/mL (≈ 6.22 µM), 8 µg/mL and 5.2 mg/kg.
In the same order, the values of `NCCC[n+]1ccc(SCC2=C(C(=O)O)N3C(=O)[C@@H](NC(=O)CSc4cc(Cl)nc(Cl)c4)[C@H]3SC2)cc1CCCC(=O)O.O=C(O)C(F)(F)F.O=C([O-])C(F)(F)F` are 2 µg/mL, 4 µg/mL and 4.3 mg/kg.
Take `Cc1cc(SCC2=C(C(=O)[O-])N3C(=O)[C@@H](NC(=O)CSc4cc(Cl)ccc4Cl)[C@H]3SC2)cc(CCC(=O)O)[n+]1Cc1cccs1`: the MIC against Staphylococcus aureus [1] turned out to be 4 µg/mL (≈ 5.52 µM); with Staphylococcus aureus [3], 8 µg/mL. In the assay with Staphylococcus aureus [2], the ED50 is above 23 mg/kg.
The like results for `Cc1cc(SCC2=C(C(=O)[O-])N3C(=O)[C@@H](NC(=O)CSc4cc(Cl)ccc4Cl)[C@H]3SC2)cc(CCC(=O)O)[n+]1CCc1cccs1` were, in that order, 4 µg/mL (≈ 5.41 µM), 8 µg/mL and above 23 mg/kg.
